{"source": "ChEMBL document CHEMBL3804777", "about": "“Identification and Preclinical Pharmacology of BMS-986104: A Differentiated S1P1 Receptor Modulator in Clinical Trials” (ACS Med Chem Lett, 2016)", "key": {"[1]": {"system": "Blood", "assay": "Drug metabolism in BALB/c mouse blood assessed as formation of phosphate ester metabolite at 10 mg/kg administered through oral gavage after 24 hrs by LC/MS/MS analysis", "assay_type": "ADME, organism-based", "conditions": "in vivo", "how_it_was_run": "(§1)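 Mouse PK study: alcohol prodrug given orally at 10 mg/kg, and formation of the phosphate metabolite in blood measured.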"}, "[2]": {"assay": "Drug metabolism in BALB/c mouse whole blood assessed as whole blood phosphate area ratio at 10 uM after 4 hrs by LC/MS/MS analysis", "assay_type": "ADME, tissue-based", "how_it_was_run": "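Mouse whole blood incubated with the amino-alcohol prodrug; phosphorylated product measured by LC/MS/MS after 4 h to give the relative extent of phosphate ester formation.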"}, "[3]": {"system": "Blood", "assay": "Drug metabolism in BALB/c mouse blood assessed as formation of phosphate ester metabolite at 10 mg/kg administered through oral gavage after 4 hrs by LC/MS/MS analysis", "assay_type": "ADME, organism-based", "conditions": "in vivo", "how_it_was_run": "as §1"}, "[4]": {"system": "Mus musculus", "assay": "Reduction of blood lymphocyte level in BALB/c mouse at 1 mg/kg administered through oral gavage after 24 hrs by hematology analysis", "assay_type": "functional", "set-up": "scale not given: the % may be the effect or the level left", "how_it_was_run": "(§2)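 Mice given a single oral 1 mg/kg dose; circulating lymphocytes counted 24 h later as the pharmacodynamic marker.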"}, "[5]": {"system": "Mus musculus", "assay": "Reduction in blood lymphocyte level in BALB/c mouse at 1 mg/kg, po after 24 hrs by hematology analysis", "assay_type": "functional, organism-based", "how_it_was_run": "as §2"}, "[6]": {"system": "Mus musculus", "assay": "Reduction in lymphocyte level in BALB/c mouse assessed as blood lymphocyte level at 0.5 mg/kg, po after 24 hrs by hematology analysis (reference value: 5.13 to 8.02 10^3/mm3)", "assay_type": "functional"}, "[7]": {"system": "Mus musculus", "assay": "Reduction in lymphocyte level in BALB/c mouse assessed as blood lymphocyte level at 10 mg/kg, po after 24 hrs by hematology analysis (reference value: 5.13 to 8.02 10^3/mm3)", "assay_type": "functional"}, "[8]": {"system": "Mus musculus", "assay": "Reduction in lymphocyte level in BALB/c mouse assessed as blood lymphocyte level at 30 mg/kg, po after 24 hrs by hematology analysis (reference value: 5.13 to 8.02 10^3/mm3)", "assay_type": "functional"}, "[9]": {"system": "Mus musculus", "assay": "Pulmonary toxicity in BALB/c mouse assessed as BAL protein levels at 0.5 mg/kg, po after 24 by hematology analysis (reference value: 8.2 to 8.3 mg/dL)", "assay_type": "organism-based", "conditions": "in vivo"}, "[10]": {"system": "Mus musculus", "assay": "Pulmonary toxicity in BALB/c mouse assessed as BAL protein levels at 10 mg/kg, po after 24 by hematology analysis (reference value: 8.2 to 8.3 mg/dL)", "assay_type": "organism-based", "conditions": "in vivo"}, "[11]": {"system": "Mus musculus", "assay": "Pulmonary toxicity in BALB/c mouse assessed as BAL protein levels at 30 mg/kg, po after 24 by hematology analysis (reference value: 8.2 to 8.3 mg/dL)", "assay_type": "organism-based", "conditions": "in vivo"}, "[12]": {"assay": "Plasma clearance in mouse at 0.5 mg/kg, iv", "assay_type": "ADME, organism-based"}, "[13]": {"assay": "Volume of distribution at steady state in mouse at 0.5 mg/kg, iv", "assay_type": "ADME, organism-based", "conditions": "in vivo, read-out: Vdss"}, "[14]": {"assay": "Oral bioavailability in mouse at 1 mg/kg", "assay_type": "ADME, organism-based", "conditions": "in vivo"}, "[15]": {"system": "Mus musculus", "assay": "Reduction in body weight loss in SCID mouse with CD45RBhiCD4+ T-cell transfer-induced colitis model of inflammatory bowel disease at 1 or 5 mg/kg, po dosed every other day for 5 weeks", "assay_type": "functional, organism-based", "how_it_was_run": "(§3)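 CD45RBhiCD4+ T-cell transfer colitis in mice; oral alternate-day dosing for 5 weeks, compared with vehicle. Read-outs: body weight, colon length, histological colon inflammation and tissue damage, and colon gene expression by RT-PCR (IFN-γ, IL-2, CD4, B220, CD11b, Fcgr4, Ifit1, OASL2).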"}, "[16]": {"system": "Mus musculus", "assay": "Induction of colon length shortening in SCID mouse with CD45RBhiCD4+ T-cell transfer-induced colitis model of inflammatory bowel disease at 1 or 5 mg/kg, po dosed every other day for 5 weeks", "assay_type": "functional, organism-based", "how_it_was_run": "as §3"}, "[17]": {"system": "Mus musculus", "assay": "Reduction in colon inflammation in SCID mouse with CD45RBhiCD4+ T-cell transfer-induced colitis model of inflammatory bowel disease at 1 or 5 mg/kg, po dosed every other day for 5 weeks by H and E staining method", "assay_type": "functional, organism-based", "how_it_was_run": "as §3"}, "[18]": {"system": "Mus musculus", "assay": "Reduction in colon tissue damage in SCID mouse with CD45RBhiCD4+ T-cell transfer-induced colitis model of inflammatory bowel disease at 1 or 5 mg/kg, po dosed every other day for 5 weeks by H and E staining method", "assay_type": "functional, organism-based", "how_it_was_run": "as §3"}, "[19]": {"system": "Mus musculus", "assay": "Reduction in IL2 gene expression in SCID mouse with CD45RBhiCD4+ T-cell transfer-induced colitis model of inflammatory bowel disease at 1 mg/kg, po dosed daily for 5 weeks by RT-PCR method", "assay_type": "functional", "set-up": "scale not given: the % may be the effect or the level left", "conditions": "in the assay text read “dosed on alternate days” for “dosed daily”"}, "[20]": {"system": "Mus musculus", "assay": "Reduction in IFNgamma gene expression in SCID mouse with CD45RBhiCD4+ T-cell transfer-induced colitis model of inflammatory bowel disease at 1 mg/kg, po dosed daily for 5 weeks by RT-PCR method", "assay_type": "functional", "set-up": "scale not given: the % may be the effect or the level left", "conditions": "in the assay text read “dosed on alternate days” for “dosed daily”"}, "[21]": {"system": "Mus musculus", "assay": "Reduction in CD11b gene expression in SCID mouse with CD45RBhiCD4+ T-cell transfer-induced colitis model of inflammatory bowel disease at 1 mg/kg, po dosed daily for 5 weeks by RT-PCR method", "assay_type": "functional", "set-up": "scale not given: the % may be the effect or the level left", "conditions": "in the assay text read “dosed on alternate days” for “dosed daily”"}, "[22]": {"system": "Mus musculus", "assay": "Reduction in CD4 gene expression in SCID mouse with CD45RBhiCD4+ T-cell transfer-induced colitis model of inflammatory bowel disease at 1 mg/kg, po dosed daily for 5 weeks by RT-PCR method", "assay_type": "functional", "set-up": "scale not given: the % may be the effect or the level left", "conditions": "in the assay text read “dosed on alternate days” for “dosed daily”"}, "[23]": {"system": "Mus musculus", "assay": "Reduction in B220 gene expression in SCID mouse with CD45RBhiCD4+ T-cell transfer-induced colitis model of inflammatory bowel disease at 1 mg/kg, po dosed daily for 5 weeks by RT-PCR method", "assay_type": "functional", "set-up": "scale not given: the % may be the effect or the level left", "conditions": "in the assay text read “dosed on alternate days” for “dosed daily”"}, "[24]": {"system": "Mus musculus", "assay": "Reduction in Fcgr4 gene expression in SCID mouse with CD45RBhiCD4+ T-cell transfer-induced colitis model of inflammatory bowel disease at 1 mg/kg, po dosed daily for 5 weeks by RT-PCR method", "assay_type": "functional", "set-up": "scale not given: the % may be the effect or the level left", "how_it_was_run": "(§4)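 CD45RBhiCD4+ T-cell transfer colitis in mice; oral dosing at 1 mg/kg/day for 5 weeks, compared with vehicle. Read-outs: body weight, colon length, and colon gene expression by RT-PCR (IFN-γ, IL-2, CD4, B220, CD11b, Fcgr4, Ifit1, OASL2).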"}, "[25]": {"system": "Mus musculus", "assay": "Reduction in Ifit1 gene expression in SCID mouse with CD45RBhiCD4+ T-cell transfer-induced colitis model of inflammatory bowel disease at 1 mg/kg, po dosed daily for 5 weeks by RT-PCR method", "assay_type": "functional", "set-up": "scale not given: the % may be the effect or the level left", "how_it_was_run": "as §4"}, "[26]": {"system": "Mus musculus", "assay": "Reduction in OASL2 gene expression in SCID mouse with CD45RBhiCD4+ T-cell transfer-induced colitis model of inflammatory bowel disease at 1 mg/kg, po dosed daily for 5 weeks by RT-PCR method", "assay_type": "functional", "set-up": "scale not given: the % may be the effect or the level left", "how_it_was_run": "as §4"}, "[27]": {"system": "Blood", "assay": "Drug metabolism in BALB/c mouse blood assessed as formation of phosphate metabolite at 1 mg/kg administered through oral gavage after 24 hrs by LC/MS/MS analysis", "assay_type": "ADME, organism-based", "conditions": "in vivo", "how_it_was_run": "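Single oral 1 mg/kg dose in mice; phosphate level in blood determined at 24 h postdose.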"}}, "note": "Activity calls are given as the source filed them. The rule behind the calls is not given here.", "data": [{"compound": "CCCCCC[C@@H]1CCc2cc([C@H]3CC[C@](N)(CO)C3)ccc2C1", "note": "[BMS-986104]", "values": [{"measurement": "Drug metabolism", "setting": "[1]", "value": 202, "unit": "nM"}, {"measurement": "Ratio", "setting": "[2]", "value": 0.6}, {"measurement": "Drug metabolism", "setting": "[3]", "value": 41, "unit": "nM"}, {"measurement": "Activity", "setting": "[4]", "value": 88, "unit": "%"}, {"measurement": "Activity", "setting": "[5]", "value": "Active"}, {"measurement": "Activity", "setting": "[6]", "value": 1.65, "unit": "×10³ /mm3"}, {"measurement": "Activity", "setting": "[7]", "value": 0.51, "unit": "×10³ /mm3"}, {"measurement": "Activity", "setting": "[8]", "value": 0.52, "unit": "×10³ /mm3"}, {"measurement": "Activity", "setting": "[9]", "value": 7.67, "unit": "mg/dL"}, {"measurement": "Activity", "setting": "[10]", "value": 8.25, "unit": "mg/dL"}, {"measurement": "Activity", "setting": "[11]", "value": 10, "unit": "mg/dL"}, {"measurement": "clearance", "setting": "[12]", "value": 20, "unit": "mL/min/kg"}, {"measurement": "Vd", "setting": "[13]", "value": 60, "unit": "L/kg"}, {"measurement": "bioavailability", "setting": "[14]", "value": 65, "unit": "%"}, {"measurement": "inhibition", "setting": "[15]", "value": "Dose-dependent effect"}, {"measurement": "Activity", "setting": "[16]", "value": "Dose-dependent effect"}, {"measurement": "Activity", "setting": "[17]", "value": "Dose-dependent effect"}, {"measurement": "Activity", "setting": "[18]", "value": "Dose-dependent effect"}, {"measurement": "Activity", "setting": "[19]", "value": 63, "unit": "%"}, {"measurement": "Activity", "setting": "[20]", "value": 45, "unit": "%"}, {"measurement": "Activity", "setting": "[21]", "value": 41, "unit": "%"}, {"measurement": "Activity", "setting": "[22]", "value": 51, "unit": "%"}, {"measurement": "Activity", "setting": "[23]", "value": 47, "unit": "%"}, {"measurement": "Activity", "setting": "[24]", "value": 50, "unit": "%"}, {"measurement": "Activity", "setting": "[25]", "value": 42, "unit": "%"}, {"measurement": "Activity", "setting": "[26]", "value": 41, "unit": "%"}, {"measurement": "Drug metabolism", "setting": "[27]", "value": 27, "unit": "nM"}]}]}
